This note sets out measurements from ChEMBL document CHEMBL1154383, “Novel biphenylcarboxylic acid peroxisome proliferator-activated receptor (PPAR) delta selective antagonists” (Bioorg Med Chem Lett, 2009).

Calls of active or inactive are those of the source. The calls are words filed in the database; no cut-off is given here.

For assay [1], the target named is T1, Peroxisome proliferator-activated receptor delta (Homo sapiens, UniProt Q03181).
T1 sequence (Q03181 whole entry): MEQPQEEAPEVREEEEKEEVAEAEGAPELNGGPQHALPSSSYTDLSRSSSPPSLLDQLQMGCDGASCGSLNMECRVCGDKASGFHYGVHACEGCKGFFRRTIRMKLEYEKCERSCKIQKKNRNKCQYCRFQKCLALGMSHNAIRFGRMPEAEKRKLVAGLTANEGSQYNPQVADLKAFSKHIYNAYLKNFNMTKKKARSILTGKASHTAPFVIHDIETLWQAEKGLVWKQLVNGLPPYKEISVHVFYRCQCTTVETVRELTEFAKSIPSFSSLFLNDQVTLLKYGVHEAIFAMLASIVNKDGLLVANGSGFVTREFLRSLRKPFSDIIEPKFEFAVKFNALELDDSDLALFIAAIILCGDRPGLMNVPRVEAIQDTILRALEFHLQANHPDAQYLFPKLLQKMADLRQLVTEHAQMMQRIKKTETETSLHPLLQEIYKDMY
Nature of the assay: Agonist activity at PPARdelta receptor expressed in HEK293 cells co-transfected with GAL4 by transactivation assay. It counts as functional, cell-based.

Assay [2] addresses T2, Peroxisome proliferator-activated receptor alpha (Homo sapiens) (UniProt Q07869).
T2 sequence (whole entry): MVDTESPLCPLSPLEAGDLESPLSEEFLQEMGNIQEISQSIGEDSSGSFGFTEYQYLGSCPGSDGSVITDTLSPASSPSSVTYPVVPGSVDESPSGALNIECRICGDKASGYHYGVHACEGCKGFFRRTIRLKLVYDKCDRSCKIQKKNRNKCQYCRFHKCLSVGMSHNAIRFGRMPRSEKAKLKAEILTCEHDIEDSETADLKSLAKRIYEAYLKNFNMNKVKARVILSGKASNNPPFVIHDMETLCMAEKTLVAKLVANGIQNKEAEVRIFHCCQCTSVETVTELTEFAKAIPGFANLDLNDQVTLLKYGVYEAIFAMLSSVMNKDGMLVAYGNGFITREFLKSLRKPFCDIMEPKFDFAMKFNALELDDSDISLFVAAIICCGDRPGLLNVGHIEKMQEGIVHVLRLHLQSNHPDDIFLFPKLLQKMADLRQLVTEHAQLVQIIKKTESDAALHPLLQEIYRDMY
Put plainly: (§1) Agonist activity at PPARalpha receptor expressed in HEK293 cells co-transfected with GAL4 at 1 uM by transactivation assay. The class given is functional, cell-based.

For assay [3], the target named is T3, Peroxisome proliferator-activated receptor alpha (Homo sapiens, UniProt Q07869).
T3 sequence (Q07869 whole entry): T2 sequence (whole entry)
Nature of the assay: Agonist activity at PPARalpha receptor expressed in HEK293 cells co-transfected with GAL4 by transactivation assay. The class given is functional, cell-based. The method in brief:
(§2)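 GAL4-PPARα chimeric receptor transfected into HEK293 cells; cell-based transactivation (agonist mode). Output is EC50, plus % efficacy relative to the positive control fenofibric acid for PPARα.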

The target of assay [4] is T2, Peroxisome proliferator-activated receptor alpha (Homo sapiens). Put plainly: Agonist activity at PPARalpha receptor expressed in HEK293 cells co-transfected with GAL4 by transactivation assay relative to […]. The class given is functional, cell-based. The method in brief:
as §2

In assay [5] the target is T4, Peroxisome proliferator-activated receptor gamma (Homo sapiens, UniProt P37231).
T4 sequence (P37231 whole entry): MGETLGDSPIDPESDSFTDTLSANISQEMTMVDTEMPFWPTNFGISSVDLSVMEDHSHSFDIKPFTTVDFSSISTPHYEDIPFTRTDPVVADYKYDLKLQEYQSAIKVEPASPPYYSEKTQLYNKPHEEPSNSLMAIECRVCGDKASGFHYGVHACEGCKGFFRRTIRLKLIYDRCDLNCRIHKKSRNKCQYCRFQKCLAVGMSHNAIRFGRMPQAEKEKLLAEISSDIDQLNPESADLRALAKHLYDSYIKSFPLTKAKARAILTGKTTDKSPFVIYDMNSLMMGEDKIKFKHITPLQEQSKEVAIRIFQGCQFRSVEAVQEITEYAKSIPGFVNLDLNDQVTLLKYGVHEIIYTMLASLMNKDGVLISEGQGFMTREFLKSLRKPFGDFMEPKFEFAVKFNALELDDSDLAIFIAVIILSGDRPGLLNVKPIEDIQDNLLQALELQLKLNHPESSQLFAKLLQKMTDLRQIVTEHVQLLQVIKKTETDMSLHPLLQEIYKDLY
Put plainly: Agonist activity at PPARgamma receptor expressed in HEK293 cells co-transfected with GAL4 by transactivation assay.

The target of assay [6] is T4, Peroxisome proliferator-activated receptor gamma.
Assay [7] has as its target T2, Peroxisome proliferator-activated receptor alpha (Homo sapiens). Nature of the assay: Antagonist activity at PPARalpha co-transfected with GAL4-PPAR fusion protein assessed as inhibition of TIPP703-induced response up to 10 uM by luciferase reporter gene assay. The class given is functional. An outline of the steps:
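Antagonist mode in the GAL4-PPAR chimera system. Cells were stimulated with the agonist TIPP-703, with or without three added test concentrations. Inhibition of the agonist-elicited reporter signal was assessed for dose dependence.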

Assay [8] deals with T1, Peroxisome proliferator-activated receptor delta. Nature of the assay: Antagonist activity at PPARdelta co-transfected with GAL4-PPAR fusion protein assessed as inhibition of GW-501516-induced response by luciferase reporter gene assay. The class given is functional.
Assay [9] deals with T2, Peroxisome proliferator-activated receptor alpha (Homo sapiens). Nature of the assay: Agonist activity at PPARalpha receptor expressed in HEK293 cells co-transfected with GAL4 up to 10 uM by transactivation assay. The class given is functional, cell-based. An outline of the steps:
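HEK293 cells transfected with GAL4-PPAR chimeric receptors (PPARα, δ or γ) in a cell-based transactivation assay. Results given as EC50 and % efficacy relative to a subtype positive control: fenofibric acid for PPARα, GW501516 for PPARδ, ciglitazone for PPARγ.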

Assay [10] addresses T3, Peroxisome proliferator-activated receptor alpha. The description is as §1. The class given is functional, cell-based.
The target of assay [11] is T5, Peroxisome proliferator-activated receptor gamma (Homo sapiens) (UniProt P37231).
T5 sequence (whole entry): T4 sequence (P37231 whole entry)
Put plainly: Antagonist activity at PPARgamma co-transfected with GAL4-PPAR fusion protein assessed as inhibition of TIPP703-induced response up to 10 uM by luciferase reporter gene assay. It counts as functional. The method in brief: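 Cells expressing GAL4-PPARα or GAL4-PPARγ chimeras were stimulated with the agonist TIPP-703, with or without co-treatment at 0.1, 1 or 10 µM. Antagonism was read as dose-dependent reduction of the induced transactivation signal.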

In assay [12] the target is T5, Peroxisome proliferator-activated receptor gamma (Homo sapiens). Put plainly: Agonist activity at PPARgamma receptor expressed in HEK293 cells co-transfected with GAL4 at 10 uM by transactivation assay. It counts as functional, cell-based.
For assay [13], the target named is T6, Peroxisome proliferator-activated receptor delta (Homo sapiens) (UniProt Q03181).
T6 sequence (whole entry): T1 sequence (Q03181 whole entry)
Put plainly: Agonist activity at PPARdelta receptor expressed in HEK293 cells co-transfected with GAL4 at 10 uM by transactivation assay. The class given is functional, cell-based.

For assay [14], the target named is T6, Peroxisome proliferator-activated receptor delta (Homo sapiens). Put plainly: Agonist activity at PPARdelta receptor expressed in HEK293 cells co-transfected with GAL4 at 1 uM by transactivation assay. It counts as functional, cell-based.
In assay [15] the target is Peroxisome proliferator-activated receptor delta (Homo sapiens) (UniProt Q03181). Nature of the assay: Antagonist activity at PPARdelta co-transfected with GAL4-PPAR fusion protein assessed as inhibition of GW501516-induced response by luciferase reporter gene assay.

With `CCCCOc1ccc(-c2ccc(C(=O)O)cc2F)cc1CNC(=O)c1ccc(C(F)(F)F)cc1F`, the EC50 in assay [1] turned out to be 53 nM. For the same compound, in assay [2], the result was inactive.
With `CCCCOc1ccc(-c2cccc(C(=O)O)c2C)cc1CNC(=O)c1ccc(C(F)(F)F)cc1F`, the EC50 was determined as 130 nM in assay [3] and 1.6 nM in [1]. In addition, the Efficacy in assay [4] is 100%.
`CCCCOc1ccc(C[C@H](CC)C(=O)O)cc1CNC(=O)c1ccc(C(F)(F)F)cc1F`: the concentration giving a half-maximal response (EC50) in assay [3] worked out at 240 nM; in [5] it was 1400 nM; in assay [1], 0.72 nM.
`CCCCOc1ccc(-c2ccc(C(=O)O)cc2C)cc1CNC(=O)c1ccc(C(F)(F)F)cc1F`: in [6], the IC50 worked out at 10 nM. Moreover, the result in assay [2] was inactive.
With `CCCCOc1ccc(-c2ccc(C(=O)O)cc2)cc1CNC(=O)c1ccc(C(F)(F)F)cc1F`, the outcome in assay [7], in assay [9], in assay [11] and in assay [12] was inactive. For the same compound, the IC50 in assay [8] was determined as 68 nM. Moreover, the EC50 was 170 nM in assay [1] and “Not Active” in [10].
For the compound `CCCCOc1ccc(-c2ccc(C)c(C(=O)O)c2)cc1CNC(=O)c1ccc(C(F)(F)F)cc1F`, the values for the EC50 in [3] and in assay [1] were 120 nM and 14 nM, respectively. The same compound displayed an Efficacy in assay [4] of 100%.
For `CCCCOc1ccc(-c2ccc(C(=O)O)nc2)cc1CNC(=O)c1ccc(C(F)(F)F)cc1F`, the EC50 in [1] was 400 nM. The result in assay [2] was inactive.
Take `CCCCOc1ccc(-c2cc(C(=O)O)ccc2C)cc1CNC(=O)c1ccc(C(F)(F)F)cc1F`: the EC50 in [3] was determined as 570 nM; in [1], 4.9 nM. In assay [4], this compound returned an Efficacy of 100%.
In the case of `CCCCOc1ccc(-c2ccc(C(=O)O)o2)cc1CNC(=O)c1ccc(C(F)(F)F)cc1F`, the result in assay [13], in assay [14], in [9], in assay [2], in [15] and in assay [12] was inactive.
`CCCCOc1ccc(-c2ccccc2C(=O)O)cc1CNC(=O)c1ccc(C(F)(F)F)cc1F`: the outcome in assay [14], in assay [9], in assay [2], in [15] and in assay [12] was inactive.
Turning to `CCCCOc1ccc(-c2cccc(C(=O)O)c2)cc1CNC(=O)c1ccc(C(F)(F)F)cc1F`, the figures for the EC50 in assay [3] and in [1] were 790 nM and 29 nM, respectively. For the same compound, the Efficacy in [4] came to 100%.
The corresponding values for `CCCCOc1ccc(-c2ccc(C(=O)O)c(C)c2)cc1CNC(=O)c1ccc(C(F)(F)F)cc1F` are 3000 nM, 45 nM and 100%.
On to `CCCCOc1ccc(-c2ccc(C(=O)O)cn2)cc1CNC(=O)c1ccc(C(F)(F)F)cc1F`, for which the outcome in assay [13], in assay [14], in [9], in assay [2], in assay [15] and in assay [12] was inactive.
